In ChEMBL document CHEMBL1150419, “Structure-activity relationships of a peptide inhibitor of the human FcRn:human IgG interaction” (Bioorg Med Chem, 2008):
pIC50: −log10 of the molar value.

Biological target: IgG receptor FcRn large subunit p51 (Homo sapiens, UniProt P55899)
Test: Inhibition of human IgG binding to soluble human FcRn by ELISA
In short: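 Biotinylated soluble human FcRn immobilized on neutravidin plates, incubated with hIgG (3 nM, constant) and peptide at varying concentrations for 2 h at 37 °C. After washing, bound hIgG detected with peroxidase-conjugated hIgG-specific Fab fragments.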

IgG receptor FcRn large subunit p51, sequence (P55899 whole entry): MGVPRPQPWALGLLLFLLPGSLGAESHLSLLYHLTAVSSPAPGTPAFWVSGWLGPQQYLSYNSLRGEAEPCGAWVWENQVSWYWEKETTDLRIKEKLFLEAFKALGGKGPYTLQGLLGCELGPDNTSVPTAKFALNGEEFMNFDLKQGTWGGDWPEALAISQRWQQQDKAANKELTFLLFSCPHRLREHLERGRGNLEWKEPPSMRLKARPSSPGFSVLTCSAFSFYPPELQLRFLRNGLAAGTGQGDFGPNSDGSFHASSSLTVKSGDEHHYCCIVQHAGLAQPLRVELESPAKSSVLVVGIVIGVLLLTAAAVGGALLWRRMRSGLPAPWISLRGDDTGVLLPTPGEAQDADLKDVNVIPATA

| Compound | pIC50 |
| --- | --- |
| CC(C)C[C@H](NC(=O)CNC(=O)CNC(=O)[C@H](Cc1ccccc1)NC(=O)[C@H](Cc1cnc[nH]1)N(C)C(=O)CNC(=O)[C@@H](NC(=O)[C@@H](NC(=O)[C@H](Cc1ccccc1)NC(=O)[C@@H](N)CCCN=C(N)N)C(C)(C)S)[C@@H](C)O)C(=O)N[C@@H](Cc1ccc(O)cc1)C(=O)N1CCC[C@H]1C(=O)N[C@@H](CS)C(=O)O | < 3.60 |
| CC(C)C[C@H](NC(=O)CNC(=O)CNC(=O)[C@H](Cc1ccccc1)NC(=O)[C@H](Cc1cnc[nH]1)NC(=O)CNC(=O)[C@@H](NC(=O)[C@@H](NC(=O)[C@H](Cc1ccccc1)NC(=O)[C@@H](N)CCCN=C(N)N)C(C)(C)S)[C@@H](C)O)C(=O)N[C@@H](Cc1ccc(O)cc1)C(=O)N1CCC[C@H]1C(=O)N[C@@H](CS)C(=O)O | 5.70 |
| CC[C@H](C)[C@@H](NC(=O)CNC(=O)[C@H](Cc1ccccc1)NC(=O)[C@H](Cc1cnc[nH]1)NC(=O)CNC(=O)[C@@H](NC(=O)[C@@H](NC(=O)[C@H](Cc1ccccc1)NC(=O)[C@H](CCCNC(=N)N)NC(=O)[C@@H](N)CCC(N)=O)C(C)(C)S)[C@@H](C)O)C(=O)N[C@@H](CC(C)C)C(=O)N[C@@H](Cc1ccc(O)cc1)C(=O)N1CCC[C@H]1C(=O)N[C@@H](CS)C(=O)N[C@@H](CC(N)=O)C(=O)NCC(=O)N1CCC[C@H]1C(=O)O | 4.74 |
| CC(C)C[C@@H](C(=O)N[C@@H](Cc1ccc(O)cc1)C(=O)N1CCC[C@H]1C(=O)N[C@@H](C)C(=O)O)N(C)C(=O)CN(C)C(=O)CNC(=O)[C@H](Cc1ccccc1)NC(=O)[C@H](Cc1cnc[nH]1)NC(=O)CNC(=O)[C@@H](NC(=O)[C@@H](NC(=O)[C@H](Cc1ccccc1)NC(=O)[C@@H](N)CCCNC(=N)N)C(C)C)[C@@H](C)O | 4.43 |
| CC(C)C[C@H](NC(=O)[C@@H](C)NC(=O)CNC(=O)[C@H](Cc1ccccc1)NC(=O)[C@H](Cc1cnc[nH]1)NC(=O)CNC(=O)[C@@H](NC(=O)[C@H](CS)NC(=O)[C@H](Cc1ccccc1)NC(=O)[C@H](CCCN=C(N)N)NC(=O)[C@@H](N)CCC(N)=O)[C@@H](C)O)C(=O)N[C@@H](Cc1ccc(O)cc1)C(=O)N1CCC[C@H]1C(=O)N[C@@H](CS)C(=O)N[C@@H](CC(N)=O)C(=O)NCC(=O)N1CCC[C@H]1C(=O)O | 4.24 |
| CC(C)C[C@H](NC(=O)CNC(=O)CNC(=O)[C@H](Cc1ccccc1)NC(=O)[C@H](Cc1cnc[nH]1)NC(=O)CNC(=O)[C@@H](NC(=O)[C@@H](NC(=O)[C@H](Cc1ccccc1)NC(=O)[C@H](CCCNC(=N)N)NC(=O)[C@@H](N)CCC(N)=O)C(C)(C)S)[C@@H](C)O)C(=O)N[C@@H](Cc1ccc(O)cc1)C(=O)N1CCC[C@H]1C(=O)N[C@@H](CCS)C(=O)N[C@@H](CC(N)=O)C(=O)NCC(=O)N1CCC[C@H]1C(=O)O | 5.70 |
| CC(C)C[C@H](NC(=O)CNC(=O)CNC(=O)[C@H](Cc1ccccc1)NC(=O)[C@H](Cc1cnc[nH]1)NC(=O)CNC(=O)[C@@H](NC(=O)[C@@H](NC(=O)[C@H](Cc1ccccc1)NC(=O)[C@H](CCCN=C(N)N)NC(=O)[C@@H](N)CCC(N)=O)C(C)(C)S)[C@@H](C)O)C(=O)N[C@@H](Cc1ccc(F)cc1)C(=O)N1CCC[C@H]1C(=O)N[C@@H](CS)C(=O)N[C@@H](CC(N)=O)C(=O)NCC(=O)N1CCC[C@H]1C(=O)O | 4.59 |
| CC(C)C[C@H](NC(=O)CNC(=O)[C@@H](Cc1cnc[nH]1)NC(=O)[C@H](Cc1ccccc1)NC(=O)[C@H](Cc1cnc[nH]1)NC(=O)CNC(=O)[C@@H](NC(=O)[C@@H](NC(=O)[C@H](Cc1ccccc1)NC(=O)[C@H](CCCNC(=N)N)NC(=O)[C@@H](N)CCC(N)=O)C(C)(C)S)[C@@H](C)O)C(=O)N[C@@H](Cc1ccc(O)cc1)C(=O)N1CCC[C@H]1C(=O)N[C@@H](CS)C(=O)N[C@@H](CC(N)=O)C(=O)NCC(=O)N1CCC[C@H]1C(=O)O | 5.44 |
| CC(C)C[C@@H](C(=O)N[C@@H](Cc1ccc(O)cc1)C(=O)N1CCC[C@H]1C(=O)N[C@@H](CS)C(=O)O)N(C)C(=O)CN(C)C(=O)CNC(=O)[C@H](Cc1ccccc1)NC(=O)[C@H](Cc1c[nH]nn1)NC(=O)CNC(=O)[C@@H](NC(=O)[C@@H](NC(=O)[C@H](Cc1ccccc1)NC(=O)[C@@H](N)CCCNC(=N)N)C(C)(C)S)[C@@H](C)O | 5.24 |
| CC(C)C[C@H](NC(=O)[C@H]1CCCN1C(=O)[C@@H](C)NC(=O)[C@H](Cc1ccccc1)NC(=O)[C@H](Cc1cnc[nH]1)NC(=O)CNC(=O)[C@@H](NC(=O)[C@@H](NC(=O)[C@H](Cc1ccccc1)NC(=O)[C@H](CCCN=C(N)N)NC(=O)[C@@H](N)CCC(N)=O)C(C)(C)S)[C@@H](C)O)C(=O)N[C@@H](Cc1ccc(O)cc1)C(=O)N1CCC[C@H]1C(=O)N[C@@H](CS)C(=O)N[C@@H](CC(N)=O)C(=O)NCC(=O)N1CCC[C@H]1C(=O)O | 5.43 |
| CC(C)C[C@H](NC(=O)CN(C)C(=O)CNC(=O)[C@H](Cc1ccccc1)NC(=O)[C@H](Cc1cnc[nH]1)NC(=O)CNC(=O)[C@@H](NC(=O)[C@@H](NC(=O)[C@H](Cc1ccccc1)NC(=O)[C@H](CCCN=C(N)N)NC(=O)[C@@H](N)CCC(N)=O)C(C)(C)S)[C@@H](C)O)C(=O)N[C@@H](Cc1ccc(O)cc1)C(=O)N1CCC[C@H]1C(=O)N[C@@H](CS)C(=O)N[C@@H](CC(N)=O)C(=O)NCC(=O)N1CCC[C@H]1C(=O)O | 6.05 |
| CC(C)C[C@@H](C(=O)N[C@@H](Cc1ccc(O)cc1)C(=O)N1CCC[C@H]1C(=O)N[C@@H](CS)C(N)=O)N(C)C(=O)CN(C)C(=O)CNC(=O)[C@H](Cc1ccccc1)NC(=O)[C@H](Cc1csc[n+]1C)NC(=O)CNC(=O)[C@@H](NC(=O)[C@@H](NC(=O)[C@H](Cc1ccccc1)NC(=O)[C@@H](N)CCCN=C(N)N)C(C)(C)S)[C@@H](C)O | 5.62 |
| CC(C)C[C@H](NC(=O)CNC(=O)CNC(=O)[C@H](Cc1ccccc1)NC(=O)[C@H](Cc1cnc[nH]1)NC(=O)CNC(=O)[C@@H](NC(=O)[C@H](NC(=O)[C@@H](Cc1ccccc1)NC(=O)[C@H](CCCN=C(N)N)NC(=O)[C@@H](N)CCC(N)=O)C(C)(C)S)[C@@H](C)O)C(=O)N[C@@H](Cc1ccc(O)cc1)C(=O)N1CCC[C@H]1C(=O)N[C@H](CS)C(=O)N[C@@H](CC(N)=O)C(=O)NCC(=O)N1CCC[C@H]1C(=O)O | 4.94 |
| CC(C)C[C@H](NC(=O)[C@H]1CCCN1C(=O)CNC(=O)[C@H](Cc1ccccc1)NC(=O)[C@H](Cc1cnc[nH]1)NC(=O)CNC(=O)[C@@H](NC(=O)[C@@H](NC(=O)[C@H](Cc1ccccc1)NC(=O)[C@H](CCCNC(=N)N)NC(=O)[C@@H](N)CCC(N)=O)C(C)(C)S)[C@@H](C)O)C(=O)N[C@@H](Cc1ccc(O)cc1)C(=O)N1CCC[C@H]1C(=O)N[C@@H](CS)C(=O)N[C@@H](CC(N)=O)C(=O)NCC(=O)N1CCC[C@H]1C(=O)O | 5.85 |
| CC(C)C[C@H](NC(=O)CN1CCC[C@@H](NC(=O)[C@H](Cc2ccccc2)NC(=O)[C@H](Cc2cnc[nH]2)NC(=O)CNC(=O)[C@@H](NC(=O)[C@@H](NC(=O)[C@H](Cc2ccccc2)NC(=O)[C@@H](N)CCCN=C(N)N)C(C)C)[C@@H](C)O)C1=O)C(=O)N[C@@H](Cc1ccc(O)cc1)C(=O)N1CCC[C@H]1C(=O)N[C@@H](C)C(=O)O | 4.42 |
| CC(C)C[C@H](NC(=O)CNC(=O)[C@H]1CCCN1C(=O)[C@H](Cc1ccccc1)NC(=O)[C@H](Cc1cnc[nH]1)NC(=O)CNC(=O)[C@@H](NC(=O)[C@@H](NC(=O)[C@H](Cc1ccccc1)NC(=O)[C@H](CCCN=C(N)N)NC(=O)[C@@H](N)CCC(N)=O)C(C)(C)S)[C@@H](C)O)C(=O)N[C@@H](Cc1ccc(O)cc1)C(=O)N1CCC[C@H]1C(=O)N[C@@H](CS)C(=O)N[C@@H](CC(N)=O)C(=O)NCC(=O)N1CCC[C@H]1C(=O)O | 5.30 |
| CC(C)C[C@H](NC(=O)[C@H]1CCCN1C(=O)[C@H]1CCCN1C(=O)[C@H](Cc1ccccc1)NC(=O)[C@H](Cc1cnc[nH]1)NC(=O)CNC(=O)[C@@H](NC(=O)[C@@H](NC(=O)[C@H](Cc1ccccc1)NC(=O)[C@H](CCCNC(=N)N)NC(=O)[C@@H](N)CCC(N)=O)C(C)(C)S)[C@@H](C)O)C(=O)N[C@@H](Cc1ccc(O)cc1)C(=O)N1CCC[C@H]1C(=O)N[C@@H](CS)C(=O)N[C@@H](CC(N)=O)C(=O)NCC(=O)N1CCC[C@H]1C(=O)O | 4.68 |
| CC(C)C[C@H](NC(=O)CNC(=O)[C@@H](CCCN=C(N)N)NC(=O)[C@H](Cc1ccccc1)NC(=O)[C@H](Cc1cnc[nH]1)NC(=O)CNC(=O)[C@@H](NC(=O)[C@@H](NC(=O)[C@H](Cc1ccccc1)NC(=O)[C@H](CCCN=C(N)N)NC(=O)[C@@H](N)CCC(N)=O)C(C)(C)S)[C@@H](C)O)C(=O)N[C@@H](Cc1ccc(O)cc1)C(=O)N1CCC[C@H]1C(=O)N[C@@H](CS)C(=O)N[C@@H](CC(N)=O)C(=O)NCC(=O)N1CCC[C@H]1C(=O)O | 5.39 |
| CC(C)C[C@H](NC(=O)[C@@H](C)NC(=O)[C@@H](Cc1ccccc1)NC(=O)[C@H](Cc1ccccc1)NC(=O)[C@H](Cc1cnc[nH]1)NC(=O)CNC(=O)[C@@H](NC(=O)[C@@H](NC(=O)[C@H](Cc1ccccc1)NC(=O)[C@H](CCCNC(=N)N)NC(=O)[C@@H](N)CCC(N)=O)C(C)(C)S)[C@@H](C)O)C(=O)N[C@@H](Cc1ccc(O)cc1)C(=O)N1CCC[C@H]1C(=O)N[C@@H](CS)C(=O)N[C@@H](CC(N)=O)C(=O)NCC(=O)N1CCC[C@H]1C(=O)O | 5.37 |
| CC(C)C[C@H](NC(=O)CNC(=O)CNC(=O)[C@H](Cc1ccccn1)NC(=O)[C@H](Cc1cnc[nH]1)NC(=O)CNC(=O)[C@@H](NC(=O)[C@@H](NC(=O)[C@H](Cc1ccccc1)NC(=O)[C@H](CCCNC(=N)N)NC(=O)[C@@H](N)CCC(N)=O)C(C)(C)S)[C@@H](C)O)C(=O)N[C@@H](Cc1ccc(O)cc1)C(=O)N1CCC[C@H]1C(=O)N[C@@H](CS)C(=O)N[C@@H](CC(N)=O)C(=O)NCC(=O)N1CCC[C@H]1C(=O)O | 4.05 |
| CC(C)C[C@H](NC(=O)CNC(=O)CNC(=O)[C@H](Cc1c[nH]c2ccccc12)NC(=O)[C@H](Cc1cnc[nH]1)NC(=O)CNC(=O)[C@@H](NC(=O)[C@@H](NC(=O)[C@H](Cc1ccccc1)NC(=O)[C@H](CCCN=C(N)N)NC(=O)[C@@H](N)CCC(N)=O)C(C)(C)S)[C@@H](C)O)C(=O)N[C@@H](Cc1ccc(O)cc1)C(=O)N1CCC[C@H]1C(=O)N[C@@H](CS)C(=O)N[C@@H](CC(N)=O)C(=O)NCC(=O)N1CCC[C@H]1C(=O)O | 4.59 |
